A selection: hits, their analogues and other compounds. The true share with any hit is near 2.4%.
Myeloid diff 2: induction of myeloid progenitor differentiation, primary screen, cell-based, flow cytometry, MLPCN library. ER-HoxA9 myeloid progenitors, lysozyme-GFP differentiation. calls only at 10 µM. 1% of 360,000 active;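 active = normalized GFP-positive differentiation at or above the plate's own cutoff, the solvent-only control mean plus 3 SD; inconclusive = no clear call, values can overlap the other calls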;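 note: cells exposed to compound for four days before flow analysis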
MT1-MMP act inh: blockers of MT1-MMP proenzyme processing, primary screen, HT1080 RFP-PRO-GFP cells, GFP/RFP fluorescence | 0.061% of 360,000 active | GFP/RFP ratio change, % at 20 µM | GFP/RFP ratio fluorescence, overnight; percent of plate control window, DMSO zero | Matrix metalloproteinase-14 (Homo sapiens), P50281;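 active = GFP/RFP ratio change of at least 30% with cell ATP level not reduced by more than half and red fluorescence within 50% of control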
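Material: RFP-PRO-GFP reporter HT1080 cells. Dosing: single-point 20 µM compound, 1% DMSO. Controls: DMSO and RFP-L50D-GFP cell wells. Timing: cells overnight before dosing, compound overnight, 37 °C, 5% CO2. Measure: GFP/RFP fluorescence ratio.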
beta cell repl: inducers of MIN6 beta-cell proliferation, primary screen, ATP luminescence, uHTS. MIN6 cells proliferation, ATPlite luminescence, 48 h; cells starved in 0.2% serum; 100% = growth in 10% serum. proliferation, % at 10 µM. 0.29% of 330,000 active;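 active = compounds whose signal lies at least 3.5 SD above the mean of all wells on their plate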
SENP1 FRET inh: human SENP1 catalytic domain inhibitors, primary screen, biochemical, FRET, uHTS | recombinant SENP1 catalytic domain, CyPet-SUMO1-YPet FRET cleavage | 0.21% of 360,000 active | inhibition, % at 10 µM | Sentrin-specific protease 1 (Homo sapiens), Q9P0U3 | AID 624204, 2012;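 active = inhibition at least 30% at 10 µM, raw YFP signal under a set limit, fluorescence ratio 0.5 to 1.5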
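Test system: hSENP1 catalytic domain, recombinant; Amount: 20 pM final SENP1 enzyme; Medium: Tris pH 8 buffer plus EDTA, NaCl, BME, BSA, NP40, catalase; Schedule: 50 min enzyme reaction, room temperature, light-protected; Technique: FRET fluorescence in CFP and YFP emission channels; Controls: no-enzyme wells low, DMSO-plus-enzyme wells high control.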
DAGLB inhibitor: DAGLB lipase inhibitors, primary screen, biochemical, fluorescence, HTS; HEK293T DAGLB membrane lysate, EnzChek fluorogenic substrate; inhibition, % at 5.17 µM; Diacylglycerol lipase-beta (Homo sapiens), Q8NCG7; 0.059% of 340,000 active; in the data active = inhibition above about 34%
CendR NRP1 mod: modulators of CendR peptide binding to NRP-1, primary screen, biochemical, fluorescence polarization, uHTS | AID 602438, 2012 | FAM-RPARPAR peptide binding to NRP-1 | inhibition, % at 25 µM | 0.85% of 360,000 active | Neuropilin-1 (Homo sapiens), O14786;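 active = inhibition or corrected inhibition above about 18%, plus a signal ratio from 0.5 to 1.5, limit read from the data, passing the limit was not always enough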
A number is an active result.

COc1ccc(CCC(=O)Nc2ccccc2C(F)(F)F)cc1 was read as Myeloid diff 2 inactive, MT1-MMP act inh inactive, beta cell repl inactive, SENP1 FRET inh inactive, DAGLB inhibitor inactive and CendR NRP1 mod inactive.
Cc1sc2nc(SCC(=O)N(CCO)CCO)n(C3CCCCC3)c(=O)c2c1C was read as Myeloid diff 2 inactive, MT1-MMP act inh inactive, beta cell repl inactive, SENP1 FRET inh inactive, DAGLB inhibitor inactive and CendR NRP1 mod 24.
Screening Cc1ccc(NC(=O)C(C)N2C(=O)C3C4CC(C(Br)C4Br)C3C2=O)cc1 (stereo unspecified) returned Myeloid diff 2 inactive, MT1-MMP act inh inactive, beta cell repl inactive, SENP1 FRET inh inactive, DAGLB inhibitor inactive and CendR NRP1 mod 32.
Screening COc1ccc(C(=O)c2ccc(Cl)cc2)c(OC)c1OC returned Myeloid diff 2 inactive, MT1-MMP act inh inactive, SENP1 FRET inh inactive, DAGLB inhibitor inactive and CendR NRP1 mod inactive.
`O=C(c1ccccc1)N1CCN(C(=O)c2cccnc2)CC1` gave Myeloid diff 2 active, MT1-MMP act inh inactive, beta cell repl inactive, SENP1 FRET inh inactive, DAGLB inhibitor inactive and CendR NRP1 mod inactive.
`CC(C)(C)c1cc[n+](-c2[nH]c(=O)sc2/C=N/NC(=O)c2ccccc2[O-])cc1` gave Myeloid diff 2 inactive, MT1-MMP act inh inactive, beta cell repl inactive, SENP1 FRET inh inactive, DAGLB inhibitor inactive and CendR NRP1 mod 27.
`OC1CCN(C(=S)Nc2ccc(Oc3ccccc3)cc2)CC1` gave Myeloid diff 2 inactive, MT1-MMP act inh inactive, beta cell repl inactive, SENP1 FRET inh inactive, DAGLB inhibitor inactive and CendR NRP1 mod inactive.
Screening O=S(=O)(Nc1nc2ccccc2s1)c1ccc(Br)s1 returned Myeloid diff 2 active, MT1-MMP act inh inactive, beta cell repl inactive, SENP1 FRET inh inactive, DAGLB inhibitor inactive and CendR NRP1 mod inactive.
COc1ccc(N2CCN(C(=O)CN3CCN(C(c4ccccc4)c4ccccc4)CC3)CC2)cc1 was read as Myeloid diff 2 inactive, MT1-MMP act inh inactive, beta cell repl inactive, SENP1 FRET inh inactive, DAGLB inhibitor inactive and CendR NRP1 mod inactive.
O=C(NCC(=O)N(Cc1ccco1)C(C(=O)NC1CCCCC1)c1cccnc1)c1cccs1 (stereo unspecified) was read as Myeloid diff 2 active, MT1-MMP act inh inactive, beta cell repl inactive, SENP1 FRET inh inactive, DAGLB inhibitor inactive and CendR NRP1 mod inactive.
CN(C)CCN1CC(O)=C(c2nc3ccccc3s2)C1=N was read as Myeloid diff 2 inactive, MT1-MMP act inh inactive, beta cell repl inactive, SENP1 FRET inh inactive, DAGLB inhibitor inactive and CendR NRP1 mod inactive.
Screening COc1ccc(Br)cc1CNc1ccc2[nH]c(=O)[nH]c2c1 returned Myeloid diff 2 inactive, MT1-MMP act inh inactive, beta cell repl inactive, SENP1 FRET inh inactive, DAGLB inhibitor inactive and CendR NRP1 mod inactive.
`Cn1c(COc2ccc(F)cc2)nc2ccccc21` gave Myeloid diff 2 inactive, MT1-MMP act inh inactive, beta cell repl inactive, SENP1 FRET inh inactive, DAGLB inhibitor inactive and CendR NRP1 mod 23.3.
For CCc1sc(C(=O)NCCc2ccc(S(N)(=O)=O)cc2)cc1Br the results were Myeloid diff 2 inactive, MT1-MMP act inh inactive, beta cell repl inactive, SENP1 FRET inh inactive, DAGLB inhibitor inactive and CendR NRP1 mod inactive.
Screening COC(=O)Cc1cc(C)cc2c(=O)cc(-c3ccoc3)oc12 returned Myeloid diff 2 inactive, MT1-MMP act inh inactive, beta cell repl inactive, SENP1 FRET inh inactive and CendR NRP1 mod inactive.
`CC(N=C1CC(C)(C)CC(=O)/C1=C(/O)CCCN1C(=O)c2ccccc2C1=O)C(=O)O` (stereo unspecified) gave Myeloid diff 2 inactive, MT1-MMP act inh inactive, beta cell repl inactive, SENP1 FRET inh inactive, DAGLB inhibitor inactive and CendR NRP1 mod inactive.
`Cc1ccc(O)c(-c2cc(C(=O)Nc3ccc(S(=O)(=O)Nc4nc(C)cc(C)n4)cc3)[nH]n2)c1` gave Myeloid diff 2 inactive, MT1-MMP act inh inactive, beta cell repl inactive, SENP1 FRET inh inactive, DAGLB inhibitor inactive and CendR NRP1 mod 29.
Screening C=C1CCN([C@H](C(=O)NCc2ccc(OC)cc2)C(C)C)S(=O)(=O)c2ccccc21 returned Myeloid diff 2 inactive, MT1-MMP act inh inactive, beta cell repl inactive, SENP1 FRET inh inactive, DAGLB inhibitor inactive and CendR NRP1 mod inactive.
For COc1cccc(NC(=O)CN(C)CC(=O)Nc2ccc3c(c2)OCO3)c1 the results were Myeloid diff 2 inactive, MT1-MMP act inh inactive, beta cell repl inactive, SENP1 FRET inh inactive, DAGLB inhibitor inactive and CendR NRP1 mod inactive.
O=C(Nc1nccs1)C1CCN(S(=O)(=O)c2c(Cl)cccc2Cl)CC1 was read as Myeloid diff 2 inactive, MT1-MMP act inh inactive, beta cell repl inactive, SENP1 FRET inh inactive, DAGLB inhibitor inactive and CendR NRP1 mod inactive.
Screening O=C(Nc1nc2c(F)cccc2s1)C1CC1 returned Myeloid diff 2 inactive, MT1-MMP act inh inactive, beta cell repl inactive, SENP1 FRET inh inactive, DAGLB inhibitor inactive and CendR NRP1 mod inactive.
For Cc1cc(C(=O)N/N=C/c2ccc(C)s2)n[nH]1 the results were Myeloid diff 2 inactive, MT1-MMP act inh inactive, beta cell repl inactive, SENP1 FRET inh inactive, DAGLB inhibitor inactive and CendR NRP1 mod 18.
For COc1ccc(NC(=O)c2cncn2-c2ccccc2)cc1 the results were Myeloid diff 2 inactive, MT1-MMP act inh inactive, beta cell repl inactive, SENP1 FRET inh inactive, DAGLB inhibitor inactive and CendR NRP1 mod inactive.
Screening COc1ccc(Cn2c(=O)sc3ccccc32)cc1 returned Myeloid diff 2 inactive, MT1-MMP act inh inactive, beta cell repl inactive, SENP1 FRET inh inactive, DAGLB inhibitor inactive and CendR NRP1 mod 31.
For COc1ccc(COC(=O)CCCN=C2NS(=O)(=O)c3ccccc32)cc1F the results were Myeloid diff 2 inactive, MT1-MMP act inh inactive, SENP1 FRET inh inactive, DAGLB inhibitor inactive and CendR NRP1 mod inactive.
`CCOc1ccc2[nH]c3c(=O)n(CCc4ccc(OC)cc4)cnc3c2c1` gave Myeloid diff 2 inactive, MT1-MMP act inh inactive, beta cell repl inactive, SENP1 FRET inh inactive, DAGLB inhibitor inactive and CendR NRP1 mod inactive.
Screening CC(C)Cc1ccc(C(C)C(=O)Nc2ccc(O)cc2)cc1 (stereo unspecified) returned Myeloid diff 2 inactive, MT1-MMP act inh inactive, beta cell repl inactive, SENP1 FRET inh inactive, DAGLB inhibitor inactive and CendR NRP1 mod 38.
